Bioassay records from PubChem.
E-selectin induc = E-selectin induction in HUVECs, primary screen, imaging, HUVEC, immunofluorescence imaging, single point; normalized: neutral wells 0, TNF-alpha wells 100; activation, % at 7.58 µM; 260,000 tested, 0.37% active;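 active = mean E-selectin-positive cell signal at least 10% of the positive control, reached in at least 60% of replicates, without over 20% cell loss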
Target sequence (P16581 whole entry, looked up): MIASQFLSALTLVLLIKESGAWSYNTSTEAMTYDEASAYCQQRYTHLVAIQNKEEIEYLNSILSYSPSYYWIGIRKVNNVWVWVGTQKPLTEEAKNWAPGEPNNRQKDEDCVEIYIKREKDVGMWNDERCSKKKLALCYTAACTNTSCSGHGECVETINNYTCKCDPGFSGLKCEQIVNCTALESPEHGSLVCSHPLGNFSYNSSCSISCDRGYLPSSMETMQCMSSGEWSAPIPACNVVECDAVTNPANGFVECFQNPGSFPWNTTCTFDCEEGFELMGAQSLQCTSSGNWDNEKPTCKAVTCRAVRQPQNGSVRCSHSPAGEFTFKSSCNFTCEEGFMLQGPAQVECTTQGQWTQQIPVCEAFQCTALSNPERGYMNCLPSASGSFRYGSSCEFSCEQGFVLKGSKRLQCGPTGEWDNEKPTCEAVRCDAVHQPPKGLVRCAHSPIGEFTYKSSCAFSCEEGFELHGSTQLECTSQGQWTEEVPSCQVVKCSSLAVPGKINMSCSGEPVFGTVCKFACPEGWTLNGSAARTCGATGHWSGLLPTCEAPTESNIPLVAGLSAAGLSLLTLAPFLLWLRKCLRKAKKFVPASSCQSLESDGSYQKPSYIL
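material = human umbilical vein endothelial cells (HUVEC), E-selectin induction | quantity = 3,000 cells/well | medium = EGM-2 growth medium on 0.1% gelatin-coated wells | technique = immunofluorescence imaging | read-out basis = % PE-positive cells | control set = TNF-alpha positive control, DMSO neutral control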
Numbers without * were called inactive. The full list was thinned out, with hits kept by preference.

For C[C@H]1CN([C@@H](C)CO)C(=O)c2cc(Br)cnc2O[C@@H]1CN(C)CC1CCOCC1 the results were E-selectin induc 4.
`CNC[C@H]1Oc2ccc(N(C)C)cc2C(=O)N([C@@H](C)CO)C[C@H]1C` gave E-selectin induc 129*.
`COc1cc2c(cc1OC)C(=Cc1ccc(N(C)C)cc1)C=C2` gave E-selectin induc 0.
Cn1c(N)c(C(=O)COC(=O)CN2C(=O)c3ccccc3C2=O)c(=O)n(C)c1=O was read as E-selectin induc 0.
Screening C[C@@H]1CN([C@@H](C)CO)C(=O)c2cc(NS(=O)(=O)c3cn(C)cn3)ccc2O[C@H]1CN(C)Cc1ccncc1 returned E-selectin induc -4.
Cc1ccccc1C(=O)N1CCC(C(=O)Nc2ccc(S(=O)(=O)N3C(C)CCCC3C)cc2)CC1 (configuration not stated) was read as E-selectin induc 0.
Screening COc1ccccc1CNC(=O)C[C@H]1C=C[C@@H](NC(=O)CN(C)C)[C@H](CO)O1 returned E-selectin induc 0.
For C[C@H](NC(=O)C[C@@H]1CC[C@H]2[C@@H](COC[C@@H](O)CN2C(=O)Nc2ccccc2)O1)c1ccccc1 the results were E-selectin induc 0.
For N#Cc1cccnc1N1CCN(C(=O)c2ccccc2)CC1 the results were E-selectin induc 0.
Screening c1cnc2c(c1)ncc1cscc12 returned E-selectin induc 0.
Screening CO[C@@H]1CN(C)C(=O)c2ccc(NC(=O)C3CC3)cc2OC[C@H](C)N(C(=O)CN2CCOCC2)C[C@H]1C returned E-selectin induc 0.
For CCCOc1cccc(C2C(C(=O)c3ccco3)=C(O)C(=O)N2CCCn2ccnc2)c1 (configuration not stated) the results were E-selectin induc 0.
For C[C@H]1CN([C@@H](C)CO)C(=O)Cc2cc(NC(=O)c3ccncc3)ccc2O[C@H]1CN(C)C the results were E-selectin induc 1.
`O=C(COC(=O)c1ccc(Br)o1)Nc1ccc2[nH]c(=O)[nH]c2c1` gave E-selectin induc 27*.
`C[C@@H]1CN([C@@H](C)CO)C(=O)c2cccc(NC(=O)c3cnccn3)c2O[C@H]1CN(C)C(=O)NC1CCCCC1` gave E-selectin induc 0.
O=C(c1cccnc1)N1CC2(C1)[C@H](c1ccccc1)[C@H](CO)N2CC1CC1 was read as E-selectin induc 0.
Screening [O-][n+]1cccc2ncc3cscc3c21 returned E-selectin induc 431*.
Screening C[C@H]1CN([C@@H](C)CO)C(=O)c2cc(NC(=O)CCCCCC(=O)Nc3ccccc3N)ccc2O[C@H]1CN(C)S(=O)(=O)c1ccccc1 returned E-selectin induc 0.
`Cc1ccc(S(=O)(=O)N2C[C@H](O)COC[C@H]3O[C@H](CC(=O)N[C@@H]4CCN(Cc5ccccc5)C4)CC[C@@H]32)cc1` gave E-selectin induc 0.
For Oc1cccc(Oc2ncc(C(F)(F)F)cc2Cl)c1 the results were E-selectin induc 132*.
Screening C[C@H](CO)N1C[C@H](C)[C@H](CN(C)Cc2ccc(C(F)(F)F)cc2)Oc2ccc(NC(=O)Nc3ccccc3)cc2CC1=O returned E-selectin induc 0.
Screening CC(C)(C)S(=O)(=O)c1cnc(-c2ccccn2)nc1N returned E-selectin induc 0.
For C[C@@H]1CN([C@H](C)CO)C(=O)c2cc(N(C)C)ccc2O[C@@H](C)CCCCO[C@@H]1CN(C)C(=O)c1ccccc1 the results were E-selectin induc 0.
C[C@@H]1CN([C@H](C)CO)C(=O)Cc2cc(NC(=O)Nc3ccc(F)cc3)ccc2O[C@@H]1CN(C)S(=O)(=O)c1ccc(Cl)cc1 was read as E-selectin induc 35*.
`O=C(C1CCCCC1)N1C[C@@H]2[C@H](c3ccccc31)[C@H](CO)N2C(=O)c1ccccc1` gave E-selectin induc 0.
`CCCC(=O)Nc1ccc2c(c1)C(=O)N(C)[C@H]1CC[C@H](CC(=O)N3CCc4ccccc4C3)O[C@H]1CO2` gave E-selectin induc 0.
`CCCN1C[C@@H](C)[C@@H](OC)CN(C)C(=O)c2ccc(NC(=O)c3cccc(OC)c3)cc2OC[C@@H]1C` gave E-selectin induc 0.
Screening CN(C)S(=O)(=O)c1cccc(NC(=O)c2cc3c(cc2Cl)N2CCCCCC2=NS3(=O)=O)c1 returned E-selectin induc -1.
`O=C(CCN1C(=O)/C(=C/c2cccs2)SC1=S)Nc1cccc(O)c1` gave E-selectin induc 12.
For O=C(COc1ccccc1Cl)NCCCNC(=O)c1cnccn1 the results were E-selectin induc 0.
For COc1cc(CC2C(=O)Nc3ccccc32)cc(C)c1O (configuration not stated) the results were E-selectin induc 52*.
For CCCN(C)C[C@@H]1OCCCC[C@@H](C)Oc2ccc(NS(=O)(=O)c3ccccc3)cc2C(=O)N([C@H](C)CO)C[C@@H]1C the results were E-selectin induc 0.
For C[C@@H]1CN([C@@H](C)CO)C(=O)Cc2cc(NC(=O)C3CCCCC3)ccc2O[C@H]1CN(C)C(=O)NC1CCCCC1 the results were E-selectin induc 10.
Screening C[C@@H]1CN([C@H](C)CO)C(=O)c2cc(NC(=O)Cn3cnnn3)ccc2O[C@@H]1CN(C)Cc1ccccc1 returned E-selectin induc 0.
Screening C[C@@H]1CN([C@@H](C)CO)C(=O)c2cc(NC(=O)Nc3ccc4c(c3)OCO4)ccc2O[C@H]1CN(C)S(=O)(=O)c1ccc(F)cc1 returned E-selectin induc -15.
COCC(=O)Nc1ccc2c(c1)C(=O)N(C)[C@H]1CC[C@H](CC(=O)Nc3ccc(F)cc3)O[C@@H]1CO2 was read as E-selectin induc 0.
For COc1ccc(CN(C)C[C@@H]2Oc3c(NC(=O)Nc4ccc(F)cc4)cccc3C(=O)N([C@@H](C)CO)C[C@H]2C)cc1 the results were E-selectin induc 261*.
Screening CCOC(CNC(=O)c1cc2c(=O)n(CC)c3ccccc3c2s1)OCC returned E-selectin induc 0.
COCC(=O)N1[C@H](C#N)[C@H](c2ccc(-c3cccc(F)c3)cc2)[C@@H]1CO was read as E-selectin induc 0.
`Cc1noc(C)c1S(=O)(=O)Nc1ccc2c(c1)C(=O)N([C@H](C)CO)C[C@H](C)[C@H](CN(C)Cc1ccc3c(c1)OCO3)OCCCC[C@@H](C)O2` gave E-selectin induc 0.
Screening CCCCc1c(C)nc2ccc(C)cc2c1SCCC(=O)O returned E-selectin induc 29*.
Screening C[C@H]1CN([C@@H](C)CO)C(=O)Cc2cc(NC(=O)Cc3ccccc3)ccc2O[C@H]1CN(C)C(=O)Nc1ccc(F)cc1 returned E-selectin induc -4.
